From ChEMBL document CHEMBL1949650, “Design, synthesis, computational and biological evaluation of some new hydrazino derivatives of DHA and pyranopyrazoles” (2012)
Activity calls are given as the source filed them. No cut-off for these calls is given here.

What was measured:
Rattus norvegicus [1] = assay: Antiinflammatory activity in rat assessed as inhibition of carrageenan-induced paw oedema at 50 mg/kg after 2 hrs by plethysmography relative to control; assay type: functional
Outline: (§1)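 0.1 ml of 1% carrageenan was injected subplantar into the right hind paw. Paw volume was measured plethysmographically immediately and at 1, 2, 3 and 4 h; oedema is the volume difference. Test compounds were dosed at 50 mg/kg b.w., with diclofenac sodium 50 mg/kg as reference. Percent inhibition was calculated against the saline control group. N = 5, mean ± SEM, ANOVA.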

Rattus norvegicus [2] = assay: Antiinflammatory activity in rat assessed as inhibition of carrageenan-induced paw oedema at 50 mg/kg after 3 hrs by plethysmography relative to control; assay type: functional; outline: as §1
Rattus norvegicus [3] = assay: Antiinflammatory activity in rat assessed as inhibition of carrageenan-induced paw oedema at 50 mg/kg after 4 hrs by plethysmography relative to controlchallenge by plethysmography; assay type: functional; outline: as §1
Mus musculus [4] = assay: Analgesic activity in Swiss albino mouse assessed as protection against acetic acid-induced wriths at 50 mg/kg, po administered 30 mins prior acetic acid challenge measured for 10 mins; assay type: functional
Outline: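 Adult Swiss albino mice (20-25 g) were used, with N = 5 per group. Wriths were counted for 10 min, starting 5 min after acetic acid injection, on day 1 as each mouse's control. Next day, 50 mg/kg was given orally 30 min before acetic acid. Diclofenac sodium was the standard. Protection = […] × 100 from group means. Analysis: mean ± SEM, one-way ANOVA, Tukey-Kramer.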

Rattus norvegicus [5] = assay: Antiinflammatory activity in rat assessed as inhibition of carrageenan-induced paw oedema at 50 mg/kg after 1 hr by plethysmography relative to control; assay type: functional; outline: as §1
Mus musculus [6] = assay: Analgesic activity in Swiss albino mouse assessed as inhibition of acetic acid-induced writhing at 50 mg/kg, po administered 30 mins prior acetic acid-induction measured after 1 to 2 hrs by tail immersion method; assay type: functional, organism-based; set-up: dose 50 mg/kg
Mus musculus [7] = assay: Analgesic activity in Swiss albino mouse assessed as inhibition of acetic acid-induced writhing at 50 mg/kg, po administered 30 mins prior acetic acid-induction measured after 2 hrs by tail immersion method; assay type: functional, organism-based; set-up: dose 50 mg/kg
Mus musculus [8] = assay: Analgesic activity in Swiss albino mouse assessed as inhibition of acetic acid-induced writhing at 50 mg/kg, po administered 30 mins prior acetic acid-induction measured after 1 hr by tail immersion method; assay type: functional, organism-based; set-up: dose 50 mg/kg

`CC(=O)c1c(NNc2ccc(Br)cc2)cc(C)oc1=O` was tested, and the inhibition in vivo at 50 mg/kg (Rattus norvegicus [1]) was 47.2%, the inhibition in vivo at 50 mg/kg (Rattus norvegicus [2]) was 40.4% and the inhibition in vivo at 50 mg/kg (Rattus norvegicus [3]) was 18.6%. The inhibition in vivo at 50 mg/kg (Mus musculus [4]) was 53.1% and the inhibition in vivo at 50 mg/kg (Rattus norvegicus [5]) was 46.8%.

Work on `Cc1cc2nn(-c3nc(-c4ccccc4)cs3)c(C)c2c(=O)o1` yielded an inhibition in vivo at 50 mg/kg (Rattus norvegicus [1]) of 59.5%, an inhibition in vivo at 50 mg/kg (Rattus norvegicus [2]) of 62.6% and an inhibition in vivo at 50 mg/kg (Rattus norvegicus [3]) of 52.9%. The Activity (Mus musculus [6]) was “Active”, the inhibition in vivo at 50 mg/kg (Mus musculus [4]) was 70.2% and the inhibition in vivo at 50 mg/kg (Rattus norvegicus [5]) was 67.1%.

For `CC(=O)c1c(NNc2ccc(Cl)cc2)cc(C)oc1=O`, the inhibition in vivo at 50 mg/kg (Rattus norvegicus [1]) was 57.3%, the inhibition in vivo at 50 mg/kg (Rattus norvegicus [2]) was 58.6% and the inhibition in vivo at 50 mg/kg (Rattus norvegicus [3]) was 28.4%. For the same molecule, the inhibition in vivo at 50 mg/kg (Mus musculus [4]) was 75.1% and the inhibition in vivo at 50 mg/kg (Rattus norvegicus [5]) was 54.4%.

`CC(=O)c1c(NNc2nc(-c3ccccc3)cs2)cc(C)oc1=O` gave an inhibition in vivo at 50 mg/kg (Rattus norvegicus [1]) of 48.3%, an inhibition in vivo at 50 mg/kg (Rattus norvegicus [2]) of 45.5% and an inhibition in vivo at 50 mg/kg (Rattus norvegicus [3]) of 23.5%. For the same molecule, the Activity (Mus musculus [7]) was “Active”, the inhibition in vivo at 50 mg/kg (Mus musculus [4]) was 51.4% and the inhibition in vivo at 50 mg/kg (Rattus norvegicus [5]) was 51.9%.

With `CC(=O)c1c(NNc2ccc(C)cc2)cc(C)oc1=O` the inhibition in vivo at 50 mg/kg (Rattus norvegicus [1]) was 53.4%, the inhibition in vivo at 50 mg/kg (Rattus norvegicus [2]) was 59.6% and the inhibition in vivo at 50 mg/kg (Rattus norvegicus [3]) was 50%. For the same molecule, the Activity (Mus musculus [8]) was “Active”, the inhibition in vivo at 50 mg/kg (Mus musculus [4]) was 70.2% and the inhibition in vivo at 50 mg/kg (Rattus norvegicus [5]) was 60.1%.

Molecule `CC(=O)c1c(NNc2nc(C)cc(C)n2)cc(C)oc1=O` has an inhibition in vivo at 50 mg/kg (Rattus norvegicus [1]) of 61.8%, an inhibition in vivo at 50 mg/kg (Rattus norvegicus [2]) of 55.6% and an inhibition in vivo at 50 mg/kg (Rattus norvegicus [3]) of 42.2%. The Activity (Mus musculus [8]) was “Active”, the inhibition in vivo at 50 mg/kg (Mus musculus [4]) was 64.9% and the inhibition in vivo at 50 mg/kg (Rattus norvegicus [5]) was 59.5%.

With `Cc1cc2nn(-c3ccc(Br)cc3)c(C)c2c(=O)o1` the inhibition in vivo at 50 mg/kg (Rattus norvegicus [1]) was 50.6%, the inhibition in vivo at 50 mg/kg (Rattus norvegicus [2]) was 49.5% and the inhibition in vivo at 50 mg/kg (Rattus norvegicus [3]) was 38.2%. For the same molecule, the Activity (Mus musculus [6]) was “Active”, the inhibition in vivo at 50 mg/kg (Mus musculus [4]) was 44.9% and the inhibition in vivo at 50 mg/kg (Rattus norvegicus [5]) was 59.5%.

`COc1ccc(-n2nc3cc(C)oc(=O)c3c2C)cc1` gave an inhibition in vivo at 50 mg/kg (Rattus norvegicus [1]) of 53.9%, an inhibition in vivo at 50 mg/kg (Rattus norvegicus [2]) of 57.6% and an inhibition in vivo at 50 mg/kg (Rattus norvegicus [3]) of 42.2%. It also gave an inhibition in vivo at 50 mg/kg (Mus musculus [4]) of 75.9% and an inhibition in vivo at 50 mg/kg (Rattus norvegicus [5]) of 64.6%.

`Cc1ccc(-n2nc3cc(C)oc(=O)c3c2C)cc1` showed an inhibition in vivo at 50 mg/kg (Rattus norvegicus [1]) of 58.4%, an inhibition in vivo at 50 mg/kg (Rattus norvegicus [2]) of 54% and an inhibition in vivo at 50 mg/kg (Rattus norvegicus [3]) of 41.7%. For the same molecule, the Activity (Mus musculus [7]) was “Active”, the inhibition in vivo at 50 mg/kg (Mus musculus [4]) was 69.4% and the inhibition in vivo at 50 mg/kg (Rattus norvegicus [5]) was 63.3%.

`CC(=O)c1c(NNc2nc3ccccc3s2)cc(C)oc1=O` showed an inhibition in vivo at 50 mg/kg (Rattus norvegicus [1]) of 58.4%, an inhibition in vivo at 50 mg/kg (Rattus norvegicus [2]) of 54.5% and an inhibition in vivo at 50 mg/kg (Rattus norvegicus [3]) of 49%. The Activity (Mus musculus [8]) was “Active”, the Activity (Mus musculus [6]) was “Active” and the inhibition in vivo at 50 mg/kg (Mus musculus [4]) was 65.3%. For the same molecule, the inhibition in vivo at 50 mg/kg (Rattus norvegicus [5]) was 64.6%.

`Cc1cc2nn(-c3ccc(Cl)cc3)c(C)c2c(=O)o1` was tested, and the inhibition in vivo at 50 mg/kg (Rattus norvegicus [1]) was 59.5%, the inhibition in vivo at 50 mg/kg (Rattus norvegicus [2]) was 56.6% and the inhibition in vivo at 50 mg/kg (Rattus norvegicus [3]) was 38.2%. The inhibition in vivo at 50 mg/kg (Mus musculus [4]) was 65.3% and the inhibition in vivo at 50 mg/kg (Rattus norvegicus [5]) was 58.2%.

With `CC(=O)c1c(NNc2ccccc2)cc(C)oc1=O` the inhibition in vivo at 50 mg/kg (Rattus norvegicus [1]) was 57.3%, the inhibition in vivo at 50 mg/kg (Rattus norvegicus [2]) was 55.6% and the inhibition in vivo at 50 mg/kg (Rattus norvegicus [3]) was 52%. The Activity (Mus musculus [8]) was “Active”, the inhibition in vivo at 50 mg/kg (Mus musculus [4]) was 49.8% and the inhibition in vivo at 50 mg/kg (Rattus norvegicus [5]) was 59.5%.

In the case of `O=C(O)Cc1ccccc1Nc1c(Cl)cccc1Cl` [DICLOFENAC SODIUM], the inhibition in vivo at 50 mg/kg (Rattus norvegicus [1]) is reported as 67.4%, the inhibition in vivo at 50 mg/kg (Rattus norvegicus [2]) is reported as 69.7% and the inhibition in vivo at 50 mg/kg (Rattus norvegicus [3]) is reported as 66.7%. The inhibition in vivo at 50 mg/kg (Mus musculus [4]) was 77.5% and the inhibition in vivo at 50 mg/kg (Rattus norvegicus [5]) was 70.9%.

With `COc1ccc(NNc2cc(C)oc(=O)c2C(C)=O)cc1` the inhibition in vivo at 50 mg/kg (Rattus norvegicus [1]) was 49.4%, the inhibition in vivo at 50 mg/kg (Rattus norvegicus [2]) was 44.4% and the inhibition in vivo at 50 mg/kg (Rattus norvegicus [3]) was 24.5%. It also gave an inhibition in vivo at 50 mg/kg (Mus musculus [4]) of 59.2% and an inhibition in vivo at 50 mg/kg (Rattus norvegicus [5]) of 50%.

Work on `Cc1cc2nn(-c3ccccc3)c(C)c2c(=O)o1` yielded an inhibition in vivo at 50 mg/kg (Rattus norvegicus [1]) of 55%, an inhibition in vivo at 50 mg/kg (Rattus norvegicus [2]) of 52.5% and an inhibition in vivo at 50 mg/kg (Rattus norvegicus [3]) of 43.1%. For the same molecule, the Activity (Mus musculus [8]) was “Active”, the Activity (Mus musculus [6]) was “Active” and the inhibition in vivo at 50 mg/kg (Mus musculus [4]) was 50.2%. It also gave an inhibition in vivo at 50 mg/kg (Rattus norvegicus [5]) of 57%.

`CC(=O)c1c(NNc2ccc([N+](=O)[O-])cc2)cc(C)oc1=O` was tested, and the inhibition in vivo at 50 mg/kg (Rattus norvegicus [1]) was 55%, the inhibition in vivo at 50 mg/kg (Rattus norvegicus [2]) was 45.5% and the inhibition in vivo at 50 mg/kg (Rattus norvegicus [3]) was 44.1%. For the same molecule, the inhibition in vivo at 50 mg/kg (Mus musculus [4]) was 47.3% and the inhibition in vivo at 50 mg/kg (Rattus norvegicus [5]) was 53.2%.

Work on `CC(=O)c1c(NNc2cc(C)c3ccccc3n2)cc(C)oc1=O` yielded an inhibition in vivo at 50 mg/kg (Rattus norvegicus [1]) of 55%, an inhibition in vivo at 50 mg/kg (Rattus norvegicus [2]) of 55.6% and an inhibition in vivo at 50 mg/kg (Rattus norvegicus [3]) of 51%. For the same molecule, the Activity (Mus musculus [8]) was “Active”, the Activity (Mus musculus [7]) was “Active” and the Activity (Mus musculus [6]) was “Active”. For the same molecule, the inhibition in vivo at 50 mg/kg (Mus musculus [4]) was 75% and the inhibition in vivo at 50 mg/kg (Rattus norvegicus [5]) was 51.9%.
